# Assay results as given in paper PMC2937276 (Molecular cancer therapeutics, 2010).
# Like-named read-outs stand apart in the source and are kept apart here.
# Columns and labels:
# [1] = test system: Hsp90 client proteins EGFR, Akt, Cdk4 and CyclinD1; assay: Immunoblot analysis of Hsp90 client proteins in human GBM cultures; type: cell-based; conditions: human primary GBM culture cells; 250 nM, 24 hours
# How it was run: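 Human primary GBM cultures in DMEM with 10% FBS, given 250 nM test compound or vehicle for 24 h. Lysed in RIPA with 5 mM Na3VO4 and protease inhibitors. Equal protein (40 µg) resolved by SDS-PAGE, transferred to PVDF, blocked in TBS-T with 1% BSA and 5% milk. Primary antibodies overnight at 4°C, secondary 1:10000 for 1 h at room temperature, ECL.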
# [2] = test system: GBM culture GBM-1; assay: XTT cell proliferation assay; type: cell-based, Mouse; conditions: Mus musculus, GBM1, 36 h
# How it was run: (§1)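 Primary human or mouse GBM cultures (DMEM, 10% FBS) were seeded at 5000 cells per 96-well well. Cells were cultured with test compound or vehicle for 36 h. Proliferation was read by XTT assay in quadruplicate. IC50 came from nonlinear-regression curve fitting.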
# [3] = test system: GBM culture GBM15; assay: XTT cell proliferation assay; type: cell-based, Human; conditions: Homo sapiens, 36 h
# How it was run: as §1
# [4] = test system: Hsp90 client proteins EGFR, Akt, Cdk4 and Cyclin D1; assay: Immunoblot analysis of Hsp90 client proteins in mouse GBM cultures; type: cell-based
# How it was run: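 Mouse GBM-1 and GBM-2 cultures and primary astrocytes treated with 250 nM test compound for varying times, or for 24 h against vehicle. RIPA lysates with 5 mM Na3VO4 and protease inhibitors. 40 µg resolved by SDS-PAGE onto PVDF, blocked in TBS-T/BSA/milk. Primary antibodies overnight at 4°C, secondary 1:10000 for 1 h at room temperature, ECL detection. Dynamin as control.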
# [5] = test system: GBM culture GBM8; assay: XTT cell proliferation assay; type: cell-based, Human; conditions: Homo sapiens, 36 h
# How it was run: as §1
# [6] = test system: GBM culture 2231; assay: XTT cell proliferation assay; type: cell-based, Mouse; conditions: Mus musculus, 36 h
# How it was run: as §1
# [7] = test system: GBM culture GBM39; assay: XTT cell proliferation assay; type: cell-based, Human; conditions: Homo sapiens, GBM39, 36 h
# How it was run: as §1
# [8] = test system: GBM culture 69; assay: XTT cell proliferation assay; type: cell-based, Mouse; conditions: Mus musculus, 36 h
# How it was run: as §1
# [9] = type: in vivo, CD-1 mice; conditions: for Kp: brain and plasma
# [10] = test system: GBM culture GBM22; assay: XTT cell proliferation assay; type: cell-based, Human; conditions: Homo sapiens, 36 h
# How it was run: as §1
# [11] = Brain concentrations of HSP90 inhibitors after a single i.p. injection; conditions: NCR-Nude, mouse, intraperitoneal
# [12] = test system: GBM culture GBM12; assay: XTT cell proliferation assay; type: cell-based, Human; conditions: Homo sapiens, 36 h
# How it was run: as §1
# [13] = test system: GBM culture GBM-2; assay: XTT cell proliferation assay; type: cell-based, Mouse; conditions: Mus musculus, GBM2, 36 h
# How it was run: as §1
# [14] = test system: GBM culture 103; assay: XTT cell proliferation assay; type: cell-based, Mouse; conditions: Mus musculus, 36 h
# How it was run: as §1
# [15] = test system: GBM culture 2000; assay: XTT cell proliferation assay; type: cell-based, Mouse; conditions: Mus musculus, 36 h
# How it was run: as §1
# [16] = test system: GBM culture 2414; assay: XTT cell proliferation assay; type: cell-based, Mouse; conditions: Mus musculus, 36 h
# How it was run: as §1
# [17] = test system: primary astrocytes cultures; assay: Cell counting, growth of primary astrocytes under drug; type: cell-based, Mouse; conditions: increasing concentrations for 24 hours; 250 nM over time
# How it was run: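 Primary mouse astrocyte cultures were grown with rising compound concentrations for 24 h, then counted. A second set was exposed to 250 nM for the indicated times before viable-cell counts. Counts are expressed as % of untreated cells. Values are means of triplicates with SD; t-test.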
# [18] = test system: EGFR-driven mouse GBM tumor primary cell cultures (GBM-1 & -2); assay: Cell counting, growth of GBM cell cultures under drug; type: cell-based; conditions: increasing concentrations for 24 hours; 250 nM over time
# How it was run: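 Mouse primary GBM cultures (GBM-1: wild-type plus vIII EGFR; GBM-2: EGFRvIII), alongside primary mouse astrocytes, kept in DMEM with 10% FBS. Cells exposed to increasing test-compound concentrations for 24 h, or to 250 nM for varying times. Viable cells counted and expressed as percent of untreated cells. Mean of triplicates with S.D.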
# [19] = Hepatotoxicity and toxicity on exposure in mice; type: in vivo
# [20] = test system: GBM culture 2415; assay: XTT cell proliferation assay; type: cell-based, Mouse; conditions: Mus musculus, 36 h
# How it was run: as §1
# [21] = test system: GBM culture GBM43; assay: XTT cell proliferation assay; type: cell-based, Human; conditions: Homo sapiens, 36 h
# How it was run: as §1
# [22] = test system: GBM cells; assay: Apoptosis analysis; type: cell-based, Mouse; conditions: 250 nM
# How it was run: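 Two apoptosis read-outs on primary mouse GBM cultures (DMEM, 10% FBS), each with 250 nM compound for the indicated times. Pyknotic nuclei: 10,000 cells per chamber-slide well, fixed in fresh 4% PFA for 15 min, Hoechst 33258 at 5 µg/ml for 5 min. Nuclei were scored by fluorescence microscopy as % pyknotic over total across three areas. Cleaved caspase-3: western blot. Mean of three independent experiments ± SD.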
# [23] = test system: GBM culture GBM59; assay: XTT cell proliferation assay; type: cell-based, Human; conditions: Homo sapiens, 36 h
# How it was run: as §1
# [24] = test system: GBM culture 46; assay: XTT cell proliferation assay; type: cell-based, Mouse; conditions: Mus musculus, 36 h
# How it was run: as §1
# [25] = test system: GBM culture 2736; assay: XTT cell proliferation assay; type: cell-based, Mouse; conditions: Mus musculus, 36 h
# How it was run: as §1
# [26] = test system: GBM culture 2227; assay: XTT cell proliferation assay; type: cell-based, Mouse; conditions: Mus musculus, 36 h
# How it was run: as §1
# [27] = test system: GBM culture 102; assay: XTT cell proliferation assay; type: cell-based, Mouse; conditions: Mus musculus, 36 h
# How it was run: as §1
# [28] = test system: GBM culture 41; assay: XTT cell proliferation assay; type: cell-based, Mouse; conditions: Mus musculus, 36 h
# How it was run: as §1
# [29] = test system: GBM culture GBM6; assay: XTT cell proliferation assay; type: cell-based, Human; conditions: Homo sapiens, GBM6, 36 h
# How it was run: as §1
# [30] = test system: GBM culture 42; assay: XTT cell proliferation assay; type: cell-based, Mouse; conditions: Mus musculus, 36 h
# How it was run: as §1
# [31] = test system: EGFRvIII-driven GBM tumors; assay: Treatment of mice bearing GBM tumors; type: in vivo
# How it was run: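 Adult (≥3 months) conditional EGFR*/Cdkn2a/Pten/CAG-luc mice under ketamine/xylazine received 250 nL adeno-CMV-Cre stereotaxically into the brain. Tumours were followed by luciferin (225 mg/kg IP) bioluminescence and randomised at the signal threshold. Dosing: 100 mg/kg IP in DMA/Tween 20/Cremophor/saline vehicle, or vehicle alone, thrice weekly ×2 weeks, then twice weekly for >100 days. At 180 days, survivors were perfused with PFA; coronal paraffin sections were H&E-stained. N=5 control, N=4 treated.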
# [32] = male, CD-1, mouse, brain, iv, 25 mg/kg
# [33] = male, CD-1, mouse, brain, iv, 70 mg/kg
# [34] = male, CD-1, mouse, plasma, iv, 25 mg/kg
# [35] = male, CD-1, mouse, plasma, iv, 70 mg/kg
# [36] = repeat dose, 25 mg/kg i.v. every other day
smiles,measurement,setting,value
O=C1OCC/C=C/CC/C=C/C(=N/OCC(=O)N2CCCCC2)Cc2c(Cl)c(O)cc(O)c21 [NXD30001],Hsp90 client protein levels (western blot),[1],"deplete the Hsp90 client proteins EGFR, Akt, Cdk4 and CyclinD1"
same,IC50,[2],78.3 ± 8.3 nM
same,IC50,[3],60.7 ± 0.5 nM
same,Hsp90 client protein levels (western blot),"[4]; GBM-1 & -2 cultures, 250 nM for the indicated times","degradation of the Hsp90 client proteins EGFR, Akt, Cdk4 and Cyclin D1"
same,Hsp90 client protein levels (western blot),"[4]; mouse primary GBM culture cells, 250 nM, 24 hours","deplete the Hsp90 client proteins EGFR, Akt, Cdk4 and CyclinD1"
same,IC50,[5],5690 ± 450 nM
same,IC50,[6],146 ± 3.7 nM
same,IC50,[7],111.6 ± 1 nM
same,IC50,[8],73.4 ± 2.5 nM
same,AUC(0-t),"[9]; brain, repeated i.v. injections 25 mg/kg every other day, 7 doses",940 ng·h/g
same,AUC(0-t),"[9]; brain, single i.v. injection 70 mg/kg",1073 ng·h/g
same,Kp,"[9]; male, CD-1, mouse, iv, 25 mg/kg",0.135
same,Kp,"[9]; male, CD-1, mouse, iv, 70 mg/kg",0.201
same,Cmax,[9]; [32],210 ng/g
same,Tmax,[9]; [32],0.25 h
same,half-life,[9]; [32],8.99 h
same,Cmax,[9]; [33],223 ng/g
same,Tmax,[9]; [33],0.5 h
same,half-life,[9]; [33],4.07 h
same,AUC(0-t),[9]; [34],6960 ng·h/mL
same,C0 at 0.5 h,[9]; [34],4530 ng/mL
same,Vd,[9]; [34],27.9 L/kg
same,clearance,[9]; [34],59.8 mL/min/kg
same,half-life,[9]; [34],5.4 h
same,AUC(0-t),[9]; [35],5350 ng·h/mL
same,C0,[9]; [35],2140 ng/mL
same,Vd,[9]; [35],51.5 L/kg
same,clearance,[9]; [35],217 mL/min/kg
same,half-life,[9]; [35],2.74 h
same,concentration detected in brain prior to the last dose,[9]; [36],less than 10 ng/g
same,concentration detected in plasma prior to the last dose,[9]; [36],less than 10 ng/mL
same,IC50,[10],5260 ± 152 nM
same,concentration at 6 h,[11]; 100 mg/kg,676 ng/g
same,concentration at 12 h,[11]; 100 mg/kg,823 ng/g
same,concentration at 24 h,[11]; 100 mg/kg,271 ng/g
same,concentration at 48 h,[11]; 100 mg/kg,10.7 ng/g
same,concentration at 6 h,[11]; 150 mg/kg,1440 ng/g
same,concentration at 12 h,[11]; 150 mg/kg,3420 ng/g
same,concentration at 24 h,[11]; 150 mg/kg,900 ng/g
same,concentration at 48 h,[11]; 150 mg/kg,116 ng/g
same,IC50,[12],2330 ± 60 nM
same,IC50,[13],111 ± 9.4 nM
same,IC50,[14],576 ± 14.8 nM
same,IC50,[15],115 ± 9.4 nM
same,IC50,[16],31.7 ± 4.9 nM
same,inhibition of astrocyte growth,[17],but not of astrocytes
same,inhibition of GBM cell growth,[18],dose and time dependent inhibition of GBM cell growth
same,toxicity observed in the treated animals,[19]; GBM-bearing mice treated with 100 mg/kg i.p.,absence of toxicity
same,hepatotoxicity,"[19]; short and long term exposure in mice, data not shown and ref 13",does not result in hepatotoxicity
same,IC50,[20],251 ± 57.7 nM
same,IC50,[21],86.3 ± 0.2 nM
same,cleaved-caspase 3 (western blot),[22],appearance of cleaved-caspase 3
same,increase in apoptosis level (pyknotic nucleated cells),[22],10 fold
same,IC50,[23],232 ± 13.2 nM
same,IC50,[24],54.3 ± 12.5 nM
same,IC50,[25],77.6 ± 2.8 nM
same,IC50,[26],134 ± 7.7 nM
same,IC50,[27],360 ± 21.6 nM
same,IC50,[28],80.2 ± 5.9 nM
same,IC50,[29],1220 ± 35.1 nM
same,IC50,[30],73.8 ± 0.7 nM
same,effect on survival (Kaplan-Meier),"[31]; 100 mg/kg i.p. thrice weekly (X2) then twice weekly, versus vehicle",statistically significant prolongation in survival
same,survival of treated animals,"[31]; half of the treated animals, 100 mg/kg i.p. thrice weekly (X2) then twice weekly, N=4 treated",> 180 days
same,histological analysis of H&E stained brain sections of surviving animals,"[31]; surviving treated animals, after 180 days",few remaining tumor cell clusters
